Measurements from different studies.
CDK2: Cyclin-dependent kinase 2 (CDK2, Homo sapiens, UniProt P24941)
CDK2 with cyclin A: Cyclin-dependent kinase 2, with cyclin A (CDK2, Homo sapiens, UniProt P24941)
CDK2 with cyclin E: Cyclin-dependent kinase 2, with cyclin E (CDK2, Homo sapiens, UniProt P24941)
CDK2 with cyclin E1: Cyclin-dependent kinase 2, with cyclin E1 (CDK2, Homo sapiens, UniProt P24941)

CN(C)CCNS(=O)(=O)c1ccc(N/C=C2\C(=O)Nc3ccccc32)cc1 — Kd (CDK2; binding): 1.06 µM
O=S(=O)(/C=C/c1ccc(C(F)(F)F)cc1)c1ccc(-c2csc(-c3ccccc3)n2)cc1 — IC50 (CDK2; enzyme activity, inhibitor, mobility shift): 26 µM
c1ccc(CNc2ncnc3nc[nH]c23)cc1 — IC50 (Cyclin-dependent kinase 2, with cyclin A (CDK2, Homo sapiens, UniProt P24941, F80G); enzyme activity, inhibitor, radiometric): ~1 µM
Cc1cc(Nc2cc3ncccc3c(N[C@@H]3C[C@H]4CC[C@@H](C3)N4CCC#N)n2)n[nH]1 — Kd (CDK2; binding, competition with immobilised ligand): 0.75 µM
C=CC(=O)Nc1ccc(O[C@@H]2CCC[C@@H](Nc3ncc(Cl)c(-c4c[nH]c5ccccc45)n3)C2)cc1 — IC50 (CDK2 with cyclin A; enzyme activity, inhibitor, FRET): > 10 µM
CN(C)CCNc1nc2ccccc2c2[nH]c3ccccc3c12 — IC50 (CDK2 with cyclin E; enzyme activity, inhibitor, radiometric): 70 µM
OCc1c(-c2ccc(F)cc2)nc2sc3c(n12)CCCC3 — IC50 (CDK2; enzyme activity, inhibitor, mobility shift): 19 µM
COc1c(C(=O)/C=C(\O)c2ccccc2)ccc2occc12 — IC50 (CDK2 with cyclin E1; enzyme activity, inhibitor, ADP detection): > 100 µM
C=CC(=O)Nc1ccc(N2CCC[C@@H](Nc3ncc(Cl)c(-c4c[nH]c5ccccc45)n3)C2)c(F)c1 — IC50 (CDK2 with cyclin A; enzyme activity, inhibitor, FRET): 4.02 µM
CN1CCC(c2c(O)cc(O)c3c(=O)cc(-c4ccccc4)oc23)C(O)C1 (centres unmarked) — IC50 (CDK2 with cyclin A; enzyme activity, inhibitor): 0.196 µM
O=C(Nc1cc(C2CCCCC2)[nH]n1)c1ccc(Br)cc1 — Kd (CDK2; thermal stability, DSF): > 100 µM
O=c1cc(-c2ccccc2)oc2ccc3ccccc3c12 — IC50 (CDK2 with cyclin E1; enzyme activity, inhibitor, ADP detection): > 10 µM
COc1cccc(OC)c1CNC(=O)c1ccc2c(c1)C(=NNc1ccc(S(N)(=O)=O)cc1)C(=O)N2 — Kd (CDK2; binding): 0.0226 µM
CN(C)CCNC1=Nc2ccccc2-c2[nH]c3ccccc3c2C1 — IC50 (CDK2 with cyclin E; enzyme activity, inhibitor, radiometric): 73 µM
